Activity calls are given as the source filed them. The calls are words filed in the database; no cut-off is given here.
Assays:
[1] = Tmax in BomTac:NMRI-Foxn1nu mouse at 50 mg/kg, po by HPLC-MS/MS analysis; type: ADME, organism-based; conditions: in vivo
How it was run: (§1)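 Single oral gavage of BI 6727 suspended in 0.5% hydroxyethyl-cellulose (10 mL/kg) to female nude mice or male Wistar rats. EDTA plasma levels measured over time by HPLC-MS/MS with internal standard. AUC0-24 by trapezoidal rule. Parameters from noncompartmental analysis.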

BRO melanoma cell line = experiment: Antimitotic activity against human BRO melanoma cell line assessed as inhibition of cell proliferation incubated for 72 hrs by Alamar blue based fluorescence spectrophotometric analysis; type: functional
THP-1 = experiment: Antimitotic activity against human THP-1 cells assessed as inhibition of cell proliferation incubated for 72 hrs by Alamar blue based fluorescence spectrophotometric analysis; type: functional; conditions: THP-1, 72 h
How it was run: (§2)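 Cancer cell lines were cultured per supplier instructions and exposed to various inhibitor concentrations for 72 h. Growth was read as Alamar blue conversion by fluorescence. EC50 (50% growth inhibition) was extrapolated from the dose-response curve fit.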

[2] = Cmax in BomTac:NMRI-Foxn1nu mouse at 50 mg/kg, po by HPLC-MS/MS analysis; type: ADME, organism-based; conditions: in vivo; how it was run: as §1
Raji = experiment: Antimitotic activity against human Raji cells assessed as inhibition of cell proliferation incubated for 72 hrs by Alamar blue based fluorescence spectrophotometric analysis; type: functional; how it was run: as §2
HCT-116 [3] = experiment: Antitumor activity against human HCT-116 cells xenografted in BomTac:NMRI-Foxn1nu mouse assessed as T/C at 15 mg/kg, iv administered twice a week upto 6 weeks relative to control; type: functional
How it was run: (§3)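 Female nude mice bore s.c. HCT 116 (2×10^6 cells), NCI-H460 (1×10^6 cells) or serially transplanted CXB1 tumor pieces. At ~50–100 mm³, mice were randomized into groups of 10 and dosed i.v. (0.1 N HCl/saline) or by gavage (0.5% hydroxyethyl-cellulose) at 10 mL/kg. Calipers read thrice weekly, volume = length×width²×π/6. T/C from median volumes on the last day.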

NCI-H460 [4] = experiment: Induction of apoptosis in human NCI-H460 cells assessed as conversion of cleaved PRAP protein to fragment at 100 nmol/L incubated for 48 hrs by westernblot analysis; type: functional, cell-based
How it was run: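 Exponentially growing NCI-H460 cells treated with compound or DMSO control for 24 or 48 h, then harvested. Cleaved PARP fragment detected by Western blot.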

[5] = Half life in Wistar rat at 10 mg/kg, iv by HPLC-MS/MS analysis; type: ADME, organism-based; conditions: in vivo
How it was run: (§4)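 Male Wistar Crl:WI (Han) rats, n = 4, given a single 5-min i.v. infusion. BI 6727 measured in EDTA plasma at various times after the infusion started, by HPLC-MS/MS with internal standard. Parameters came from noncompartmental analysis. Terminal half-life was taken from the last two time points after i.v. dosing.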

HCT-116 [6] = experiment: Antitumor activity against human HCT-116 cells xenografted in BomTac:NMRI-Foxn1nu mouse assessed as tumor growth delay at 15 mg/kg, iv administered twice a week on consecutive days; type: functional, organism-based; conditions: time 7.0 day; how it was run: as §3
[7] = Cmax in Wistar rat at 10 mg/kg, iv by HPLC-MS/MS analysis; type: ADME, organism-based; conditions: in vivo; how it was run: as §4
[8] = Tmax in Wistar rat at 30 mg/kg, po by HPLC-MS/MS analysis; type: ADME, organism-based; conditions: in vivo; how it was run: as §1
[9] = AUC (0 to 24 hrs) in human HCT-116 cells xenografted in BomTac:NMRI-Foxn1nu mouse at 20 mg/kg, iv administered twice a week upto 6 weeks by HPLC-MS/MS analysis; type: ADME, organism-based; conditions: in vivo, 1008 h
Mus musculus = experiment: Antitumor against human CXB1 cells xenografted in BomTac:NMRI-Foxn1nu mouse assessed as suppression in tumor growth at 15 mg/kg, iv administered once a week on consecutive days; type: functional, organism-based; conditions: CXB1 cell, in the assay text read “twice a week” for “once a week”; how it was run: as §3
[10] = AUC (0 to 24 hrs) in human HCT-116 cells xenografted in BomTac:NMRI-Foxn1nu mouse at 7 mg/kg, po administered daily upto 6 weeks by HPLC-MS/MS analysis; type: ADME, organism-based; conditions: in vivo, 1008 h
HCT-116 [11] = experiment: Antitumor activity against human HCT-116 cells xenografted in BomTac:NMRI-Foxn1nu mouse assessed as […] in tumor size at 20 mg/kg, iv administered twice a week on consecutive days; type: functional, organism-based
[12] = AUC (0 to infinity) in BomTac:NMRI-Foxn1nu mouse at 35 mg/kg, iv by HPLC-MS/MS analysis; type: ADME, organism-based; conditions: in vivo
How it was run: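 Single i.v. dose: male Wistar rats (n=4) by 5-min infusion, female nude mice (n=3). EDTA plasma was sampled at various times and extracted with internal standard, NaOH, methanol/formic acid and acetonitrile. Analysis by LC-MS/MS (ESI+, C18, ammonium acetate pH 4.0/acetonitrile gradient). Noncompartmental parameters; AUC by trapezoidal rule.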

[13] = Volume of distribution at steady state in Wistar rat at 10 mg/kg, iv by HPLC-MS/MS analysis; type: ADME, organism-based; conditions: in vivo, read-out: Vdss; how it was run: as §4
HCT-116 [14] = experiment: Antitumor activity against human HCT-116 cells xenografted in BomTac:NMRI-Foxn1nu mouse assessed as the number of apoptotic cells in large intestine at 40 mg/kg, iv; type: functional, organism-based
How it was run: (§5)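 Female nude mice bore s.c. HCT 116 tumors (~200 mm³) and received a single i.v. 40 mg/kg dose or vehicle (n=3 per group per time). Tumor, small intestine and large intestine were taken at 6, 24 and 48 h. Frozen sections were stained for pSer10 histone H3 (immunoperoxidase) or by TUNEL. Positive area was calculated as % of tumor cell area; Student's t test.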

HCT-116 [15] = experiment: Antitumor activity against human HCT-116 cells xenografted in BomTac:NMRI-Foxn1nu mouse assessed as tumor regression at 15 mg/kg, iv administered twice a week on consecutive days; type: functional, organism-based; how it was run: as §3
NCI-H460 [16] = experiment: Antimitotic activity against human NCI-H460 cells assessed as histone H3 phosphoserine 10 level at 100 nmol/L incubated for 24 hrs by immunofluorescence analysis; type: functional, cell-based
How it was run: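 NCI-H460 cells on chamber slides were treated next day for 24 h with inhibitor or 0.1% DMSO vehicle. They were fixed and permeabilized with 4% formaldehyde/Triton X-100 for 5 min at RT, then stained with anti-tubulin and anti-phospho-Ser10 histone H3 (1:500 in PBS/2% BSA) plus DAPI 0.05 µg/mL. Imaged by fluorescence microscopy.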

[17] = AUC (0 to 24 hrs) in human HCT-116 cells xenografted in BomTac:NMRI-Foxn1nu mouse at 25 mg/kg, po administered twice a week upto 6 weeks by HPLC-MS/MS analysis; type: ADME, organism-based; conditions: in vivo, 1008 h
HCT-116 [18] = experiment: Antitumor activity against human HCT-116 cells xenografted in BomTac:NMRI-Foxn1nu mouse assessed as T/C at 7 mg/kg, po administered daily upto 6 weeks relative to control; type: functional; how it was run: as §3
Granta-519 = experiment: Antimitotic activity against human Granta-519 cells assessed as inhibition of cell proliferation incubated for 72 hrs by Alamar blue based fluorescence spectrophotometric analysis; type: functional; conditions: Granta-519, 72 h; how it was run: as §2
HCT-116 [19] = experiment: Antitumor activity against human HCT-116 cells xenografted in BomTac:NMRI-Foxn1nu mouse assessed as mitotic index in large intestine at 40 mg/kg, iv; type: functional, organism-based; how it was run: as §5

## CC[C@@H]1C(=O)N(C)c2cnc(Nc3ccc(C(=O)N[C@H]4CC[C@H](N5CCN(CC6CC6)CC5)CC4)cc3OC)nc2N1C(C)C [VOLASERTIB]
[1]
  Tmax: 1.7 h
BRO melanoma cell line
  EC50: 11 nM
THP-1
  EC50: 36 nM
[2]
  Cmax: 5.7 µM
Raji
  EC50: 37 nM
HCT-116 [3]
  T/C: 1%
NCI-H460 [4]
  Activity: Active
[5]
  half-life: 54 h
HCT-116 [6]
  Activity: Active
[7]
  Cmax: 11.9 µM
[8]
  Tmax: 6.7 h
[9]
  AUC: 66 µM·h
Mus musculus
  Activity: Active
[10]
  AUC: 44 µM·h
HCT-116 [11]
  Activity: Active
[12]
  AUC(0-inf): 100 µM·h
[13]
  Vd: 22 L/kg
HCT-116 [14]
  Activity: inactive
HCT-116 [15]
  Activity: Active
NCI-H460 [16]
  Activity: Active
[17]
  AUC: 43 µM·h
HCT-116 [18]
  T/C: 3%
Granta-519
  EC50: 15 nM
HCT-116 [19]
  Activity: inactive

Source: ChEMBL document CHEMBL5661977, “BI 6727, a Polo-like kinase inhibitor with improved pharmacokinetic profile and broad antitumor activity” (Clin Cancer Res, 2009)
